Here are results for five compounds from ChEMBL document CHEMBL1156424, “Withaferin a strongly elicits IkappaB kinase beta hyperphosphorylation concomitant with potent inhibition of its kinase activity” (J Biol Chem, 2007).

Active and inactive are the calls of the source. The rule behind the calls is not given here.

The test system of experiment [1] is Mus musculus. The experiment in a line: Antiinflammatory activity against ip dosed zymosan-induced C57BL/6J mouse inflamed paw model assessed as effect on paw swelling administered 30 mins before zymosan challenge. It is filed as functional, organism-based. The procedure, abridged: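 Male/female not stated; 8-week-old C57BL/6J mice, 10 per group. 60 µl ip of 0.5 mg/mouse in Me2SO (vehicle group: Me2SO alone; DEX 150 µg/mouse as comparator), then 30 min later zymosan (15 mg/ml in PBS) sc into right footpad, left footpad uninjected. Thickness of both footpads measured by caliper at 6, 12, 24 and 48 h; read-out is injected minus non-injected difference.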

The test system of experiment [2] is Mus musculus. The experiment in a line: Reduction of IL6 protein level in ip dosed zymosan-induced C57BL/6J mouse inflamed paw model measured 6 hrs after zymosan challenge. The experiment is classed as functional, organism-based. The method, boiled down:
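Mice (six per group) pretreated ip with 0.5 mg/mouse in Me2SO, DEX 150 µg/mouse or Me2SO 60 µl/mouse, 30 min before footpad zymosan. Blood drawn by retro-orbital sinus puncture under isoflurane 6 h after zymosan; IL-6 quantified by 7TD1 cell growth-stimulation bioassay. Groups compared with control by ANOVA, p<0.05 significant.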

Experiment [3] has as its target T1, Inhibitor of nuclear factor kappa-B kinase subunit beta (Mus musculus) (UniProt O88351).
T1 sequence (whole entry): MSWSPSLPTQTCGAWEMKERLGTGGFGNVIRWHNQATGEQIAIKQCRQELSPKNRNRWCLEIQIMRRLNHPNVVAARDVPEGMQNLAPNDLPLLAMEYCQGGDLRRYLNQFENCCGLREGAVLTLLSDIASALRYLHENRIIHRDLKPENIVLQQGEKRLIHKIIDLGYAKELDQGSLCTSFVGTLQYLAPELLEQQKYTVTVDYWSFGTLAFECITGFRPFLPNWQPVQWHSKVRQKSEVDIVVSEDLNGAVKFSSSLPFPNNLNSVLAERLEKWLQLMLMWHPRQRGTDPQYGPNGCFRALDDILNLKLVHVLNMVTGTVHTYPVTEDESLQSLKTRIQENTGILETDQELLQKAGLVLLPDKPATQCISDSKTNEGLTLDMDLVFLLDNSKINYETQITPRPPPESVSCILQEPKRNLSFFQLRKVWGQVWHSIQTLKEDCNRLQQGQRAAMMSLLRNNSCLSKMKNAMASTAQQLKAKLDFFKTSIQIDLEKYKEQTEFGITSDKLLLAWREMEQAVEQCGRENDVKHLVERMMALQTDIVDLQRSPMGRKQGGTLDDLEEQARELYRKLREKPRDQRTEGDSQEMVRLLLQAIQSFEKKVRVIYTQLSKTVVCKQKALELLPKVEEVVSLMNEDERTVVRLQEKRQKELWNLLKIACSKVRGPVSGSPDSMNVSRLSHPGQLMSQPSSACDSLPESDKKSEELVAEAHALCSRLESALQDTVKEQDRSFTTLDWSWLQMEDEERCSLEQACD
As to the kind of experiment: Induction of IKK-beta-mediated IkappaBalpha degradation in TNF-stimulated mouse L929sA cells at 2.8 ug/ml by Western blot. On the technique in general: A western blot detects proteins with antibodies after separation by electrophoresis.

Experiment [4] addresses T1, Inhibitor of nuclear factor kappa-B kinase subunit beta (Mus musculus). As to the kind of experiment: Induction of IKK-beta-hyperphosphorylation in TNF-stimulated mouse L929sA cells at 2.8 ug/ml by Western blot.
Experiment [5] deals with L929sA. The experiment in a line: Reversal of inhibition of TNF-induced NFkappaB/DNA binding in mouse L929sA cells at 2.8 ug/ml in presence of 250 uM dithiothreitol by electrophoretic mobility shift assay. It is filed as cell-based. The procedure, abridged:
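L929sA cells co-treated 1 h with 2.8 µg/ml and 250 µM DTT, then 2000 IU/ml TNF for 30 min. Equal protein from total extracts incubated 25 min with a 32P-labeled NFκB-specific oligonucleotide (labeled with [α-32P]dCTP by Klenow) for EMSA.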
For orientation: A gel shift assay detects complexes by their altered migration in electrophoresis.

For experiment [6], the target named is T1, Inhibitor of nuclear factor kappa-B kinase subunit beta (Mus musculus). The experiment in a line: Reversal of induction of IKK-beta-hyperphosphorylation in TNF-stimulated mouse L929sA cells at 2.8 ug/ml in presence of 5 mM dithiothreitol.
A short description of experiment [7]: (§1) Inhibition of TNF-induced NF-kappaB-mediated IL6 promoter expression in mouse L929sA cells by luciferase reporter gene assay. It is filed as cell-based. The procedure, abridged:
(§2)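 Stably transfected mouse L929sA cells carrying p(IL-6κB)350hu.IL6P-luc+ (NFκB-responsive elements in front of a minimal IL-6 promoter), pretreated 1 h with compound over a concentration range, then given 2000 IU/ml TNF for 6 h. Luciferase in lysates was normalized to co-expressed β-galactosidase (chemiluminescent) and protein.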

Experiment [8] relates to L929sA. The description is as §1. It is filed as cell-based. The procedure, abridged:
as §2

Broadly, the IC50 is the concentration needed to halve the response being measured. A low value points to greater potency in that assay. Regarding `CC1=C(CO)C(=O)O[C@@H]([C@@H](C)[C@H]2CC[C@H]3[C@@H]4C[C@H]5O[C@]56[C@@H](O)C=CC(=O)[C@]6(C)[C@H]4CC[C@]23C)C1` [WITHAFERIN A], the outcome (with Mus musculus [1]; in the experiment with Mus musculus [2]; in experiment [3]; in experiment [4]; with L929sA [5]; in experiment [6]) was Active. In experiment [7], this compound showed an IC50 of 0.25 µM. The same compound returned an Efficacy with L929sA [8] of 95%.
For `C[C@@H]1C[C@H]2[C@@H]3CCC4=CC(=O)C=C[C@]4(C)[C@@]3(F)[C@@H](O)C[C@]2(C)[C@@]1(O)C(=O)CO`, the outcome in the experiment with Mus musculus [1] and with Mus musculus [2] was Active.
Turning to `CC1=C(CO)C(=O)OC([C@@H](C)C2CCC3C4C(CC[C@@]32C)[C@@]2(C)C(=O)C=CC[C@]2(O)[C@H]2O[C@@H]42)C1` (some centres not stated), the outcome in experiment [3] and in experiment [4] was inactive. The compound also showed an IC50 in experiment [7] of 90 µM.
Take `CC1=C(C)C(=O)O[C@@H]([C@](C)(O)[C@H]2CC[C@H]3[C@@H]4[C@@H]5O[C@@H]5[C@@]5(O)CC=CC(=O)[C@]5(C)[C@H]4CC[C@]23C)C1` [WITHANOLIDE A]: the result in experiment [3] and in experiment [4] was inactive. For the same compound, half-maximal inhibition in experiment [7] (IC50) required 50 µM.
In the case of `C=C1C(=O)O[C@@H]2C[C@@H](C)[C@@H]3C=CC(=O)[C@@]3(C)[C@@H](O)[C@H]12` [HELENALIN], it took 2.5 µM to reach half-maximal inhibition in experiment [7] (IC50).
